Organism: Cavia porcellus
Experiment: Partial agonist potency at 1 uM was measured using Guinea pig ileum preparation
Type: functional
Details: not given
How it was run: (§1)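 Longitudinal muscle strips from male Hartley guinea pig ileum (250–400 g) in Krebs-Tris at 37 °C, oxygenated. Stimulated electrically at 0.1 Hz, 0.8 ms, supramaximal voltage, under 1 g resting tension. Contractions recorded isometrically after 90 min equilibration, with cumulative dose–response curves for inhibition. Partial agonist response is taken at 1 μM.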

Oc1cccc2c1O[C@H]1[C@H](O)CC[C@@H]3CN(CC4CC4)CC[C@@]231 gave a Max response of 78%.

Organism: Cavia porcellus
Experiment: Ke value was measured as antagonist/ (IC50 ratio - 1)
Type: functional
Details: not given
How it was run: (§2)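 Ileum strips in the electrically stimulated guinea pig ileum set-up, 37 °C Krebs-Tris. […] IC50 ratio is IC50 with antagonist divided by control IC50 in the same preparation. Ke = [antagonist]/(IC50 ratio – 1).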

For Oc1cccc2c1O[C@H]1[C@H](O)CC[C@@H]3CN(CC4CC4)CC[C@@]231, the Ke was 13.3 nM.

Organism: Cavia porcellus
Experiment: Ke value was measured as concentration of antagonist/ (IC50 ratio - 1)
Type: functional
Details: not given
How it was run: as §2

Molecule Oc1cccc2c1O[C@H]1[C@@H](O)CC[C@H]3CN(CC4CC4)CC[C@@]231 has a Ke of 14.1 nM.

Target: Kappa-type opioid receptor (Cavia porcellus) (UniProt P41144)
Sequence (P41144 whole entry): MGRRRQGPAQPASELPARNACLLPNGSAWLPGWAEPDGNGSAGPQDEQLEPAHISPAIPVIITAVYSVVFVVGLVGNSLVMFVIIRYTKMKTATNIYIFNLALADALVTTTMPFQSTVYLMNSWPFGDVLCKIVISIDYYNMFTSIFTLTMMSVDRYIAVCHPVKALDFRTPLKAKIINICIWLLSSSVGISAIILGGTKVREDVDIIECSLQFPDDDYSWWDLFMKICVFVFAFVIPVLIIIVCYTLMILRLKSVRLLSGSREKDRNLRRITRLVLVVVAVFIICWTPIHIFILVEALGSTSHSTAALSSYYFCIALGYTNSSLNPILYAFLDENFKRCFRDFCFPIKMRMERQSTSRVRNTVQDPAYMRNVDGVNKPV
Experiment: (§3) Opioid antagonistic activity was measured against kappa receptor in guinea pig ileal preparation using US-50488 as agonist
Type: functional
Details: not given
How it was run: (§4)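 Electrically stimulated guinea pig ileum longitudinal muscle strips. After control agonist curves and washout, the test antagonist is applied at 3 nM for 30 min. […] Ke = [antagonist]/(IC50 ratio – 1).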

With Oc1cccc2c1O[C@H]1[C@H](O)CC[C@@H]3CN(CC4CC4)CC[C@@]231 the Ke was 2.3 nM.

Organism: Cavia porcellus
Experiment: Opioid agonistic activity was measured by using Guinea pig ileum bioassay
Type: functional
Details: not given
How it was run: as §1

Work on Oc1cccc2c1O[C@H]1[C@@H](O)CC[C@H]3CN(CC4CC4)CC[C@@]231 yielded an IC50 of 2.8 nM.

Test system: Mus musculus
Experiment: In vivo analgesic activity was measured by using Antiphenyl quinone Writhing(PQW) test after subcutaneous administration
Type: functional
Details: sc
How it was run: (§5)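 Fasted male CFI mice, 18–23 g, given coded doses of test compound, then phenylquinone 1.25 mg/kg ip 5 min before the designated test time. Analgesia is scored as complete blockade of writhing over a 10-min observation period starting at test time.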

Point of comparison: Oc1cccc2c1O[C@H]1[C@@H](O)CC[C@H]3CN(CC4CC4)CC[C@@]231, ED50 0.37 mg/kg. Against it:
- CN1CC[C@]23c4cccc(O)c4O[C@H]2C(=O)CC[C@H]3C1 — within 1.5-fold, 0.4 mg/kg
- COc1cccc2c1O[C@H]1C(=O)CC[C@H]3CN(CC4CC4)CC[C@@]231 — 2.5-fold higher, 0.93 mg/kg
- COc1cccc2c1O[C@H]1[C@@H](O)CC[C@H]3CN(CC4CC4)CC[C@@]231 — 8.1-fold higher, 3 mg/kg
- Oc1cccc2c1O[C@H]1CCC[C@H]3CN(CC4CC4)CC[C@@]231 — 15-fold lower, 0.025 mg/kg
- O=C1CC[C@H]2CN(CC3CC3)CC[C@@]23c2cccc(O)c2O[C@@H]13 — 2.5-fold lower, 0.15 mg/kg

Test system: Mus musculus
Experiment: In vivo analgesic activity was measured by using Antiphenyl quinone Writhing(PQW) test after subcutaneous administration; Inactive
Type: functional
Details: sc
How it was run: as §5

C=CCN1CC[C@]23c4c5ccc(O)c4O[C@H]2C(=O)CC[C@@]3(O)[C@H]1C5 [NALOXONE] and O=C1CC[C@@H]2CN(CC3CC3)CC[C@@]23c2cccc(O)c2O[C@@H]13 cannot be ordered by ED50: > 100 mg/kg for the first, > 5.4 mg/kg for the second.

For Oc1cccc2c1O[C@H]1[C@H](O)CC[C@@H]3CN(CC4CC4)CC[C@@]231, the ED50 was > 4 mg/kg.

Test system: Mus musculus
Experiment: Narcotic antagonism was measured by using Anti-Straub tail (AST) test after subcutaneous administration
Type: functional
Details: sc
How it was run: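 Fasted male CFI mice, 18–23 g, given coded doses of test compound, then desonitazene 0.08 mg/kg ip 5 min before the designated test time. Antagonism is scored as complete blockade of the Straub tail response over a 5-min observation period starting at test time.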

Point of comparison: COc1cccc2c1O[C@H]1[C@@H](O)CC[C@H]3CN(CC4CC4)CC[C@@]231, ED50 1.4 mg/kg. Against it:
- C=CCN1CC[C@]23c4c5ccc(O)c4O[C@H]2C(=O)CC[C@@]3(O)[C@H]1C5 [NALOXONE] — 70-fold lower, 0.02 mg/kg
- CN1CC[C@]23c4cccc(O)c4O[C@H]2C(=O)CC[C@H]3C1 — the same, 1.4 mg/kg
- O=C1CC[C@@H]2CN(CC3CC3)CC[C@@]23c2cccc(O)c2O[C@@H]13 — within 1.5-fold, 1 mg/kg
- COc1cccc2c1O[C@H]1C(=O)CC[C@H]3CN(CC4CC4)CC[C@@]231 — 4.1-fold lower, 0.34 mg/kg
- Oc1cccc2c1O[C@H]1[C@@H](O)CC[C@H]3CN(CC4CC4)CC[C@@]231 — 2.5-fold lower, 0.55 mg/kg
- Oc1cccc2c1O[C@H]1[C@H](O)CC[C@@H]3CN(CC4CC4)CC[C@@]231 — 1.7-fold lower, 0.8 mg/kg
- Oc1cccc2c1O[C@H]1CCC[C@H]3CN(CC4CC4)CC[C@@]231 — 78-fold lower, 0.018 mg/kg
- O=C1CC[C@H]2CN(CC3CC3)CC[C@@]23c2cccc(O)c2O[C@@H]13 — 64-fold lower, 0.022 mg/kg

Target: Mu-type opioid receptor (Cavia porcellus) (UniProt P97266)
Sequence (P97266 whole entry): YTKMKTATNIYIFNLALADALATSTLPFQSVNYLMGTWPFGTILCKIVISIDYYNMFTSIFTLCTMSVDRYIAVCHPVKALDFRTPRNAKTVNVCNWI
Experiment: (§6) Opioid antagonistic activity was measured against mu receptor in guinea pig ileal preparation using morphine as agonist
Type: functional
Details: not given
How it was run: as §4

For Oc1cccc2c1O[C@H]1[C@H](O)CC[C@@H]3CN(CC4CC4)CC[C@@]231, the Ke was 0.57 nM.

Target: Mu-type opioid receptor (Cavia porcellus, UniProt P97266)
Sequence (P97266 whole entry): as above
Experiment: […]
Type: organism-based
Details: not given
How it was run: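 Brain membranes come from male Hartley guinea pigs, 250–300 g. Values are the mean of three experiments, each done in duplicate.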

Point of comparison: Oc1cccc2c1O[C@H]1[C@H](O)CC[C@@H]3CN(CC4CC4)CC[C@@]231, Ki 3.9 nM. Against it:
- CN1CC[C@]23c4cccc(O)c4O[C@H]2C(=O)CC[C@H]3C1 — 2-fold higher, 7.8 nM
- O=C1CC[C@@H]2CN(CC3CC3)CC[C@@]23c2cccc(O)c2O[C@@H]13 — 4.9-fold higher, 19 nM
- COc1cccc2c1O[C@H]1C(=O)CC[C@H]3CN(CC4CC4)CC[C@@]231 — 19-fold higher, 76 nM
- COc1cccc2c1O[C@H]1[C@@H](O)CC[C@H]3CN(CC4CC4)CC[C@@]231 — 7.4-fold higher, 29 nM
- Oc1cccc2c1O[C@H]1[C@@H](O)CC[C@H]3CN(CC4CC4)CC[C@@]231 — 2.8-fold lower, 1.4 nM
- Oc1cccc2c1O[C@H]1CCC[C@H]3CN(CC4CC4)CC[C@@]231 — 6.8-fold lower, 0.57 nM
- O=C1CC[C@H]2CN(CC3CC3)CC[C@@]23c2cccc(O)c2O[C@@H]13 — 16-fold lower, 0.25 nM

Target: Kappa-type opioid receptor (Cavia porcellus, UniProt P41144)
Sequence (P41144 whole entry): as the sequence (P41144 whole entry) above
Experiment: biochemical
Type: organism-based
Details: not given

Point of comparison: O=C1CC[C@H]2CN(CC3CC3)CC[C@@]23c2cccc(O)c2O[C@@H]13, Ki 1.73 nM. Against it:
- CN1CC[C@]23c4cccc(O)c4O[C@H]2C(=O)CC[C@H]3C1 — 110-fold higher, 186 nM
- O=C1CC[C@@H]2CN(CC3CC3)CC[C@@]23c2cccc(O)c2O[C@@H]13 — 36-fold higher, 62 nM
- COc1cccc2c1O[C@H]1C(=O)CC[C@H]3CN(CC4CC4)CC[C@@]231 — 1000-fold higher, 1760 nM
- COc1cccc2c1O[C@H]1[C@@H](O)CC[C@H]3CN(CC4CC4)CC[C@@]231 — 81-fold higher, 140 nM
- Oc1cccc2c1O[C@H]1[C@@H](O)CC[C@H]3CN(CC4CC4)CC[C@@]231 — 2.8-fold higher, 4.9 nM
- Oc1cccc2c1O[C@H]1[C@H](O)CC[C@@H]3CN(CC4CC4)CC[C@@]231 — 6.9-fold higher, 12 nM
- Oc1cccc2c1O[C@H]1CCC[C@H]3CN(CC4CC4)CC[C@@]231 — within 1.5-fold, 1.2 nM

Test system: not listed separately
Experiment: as §6
Type: functional
Details: not given
How it was run: as §4

For Oc1cccc2c1O[C@H]1[C@H](O)CC[C@@H]3CN(CC4CC4)CC[C@@]231, the Ratio was 6.3.

Test system: not listed separately
Experiment: as §3
Type: functional
Details: not given
How it was run: as §4

For Oc1cccc2c1O[C@H]1[C@H](O)CC[C@@H]3CN(CC4CC4)CC[C@@]231, the Ratio was 2.3.

Test system: not listed separately
Experiment: Ratio between IC50 of the agonist in presence of naloxone and IC50 of the control
Type: functional
Details: not given
How it was run: as §2

Point of comparison: Oc1cccc2c1O[C@H]1[C@H](O)CC[C@@H]3CN(CC4CC4)CC[C@@]231, Ratio 8.5. Against it:
- Oc1cccc2c1O[C@H]1[C@@H](O)CC[C@H]3CN(CC4CC4)CC[C@@]231 — lower, 8.1

— ChEMBL document CHEMBL1127466, “Synthesis and opioid activity of 7-oxygenated 2,3,4,4a,5,6,7,7a-octahydro-1H-benzofuro[3,2-e]isoquinolin-9-ols” (J Med Chem, 1994)
